Data set [1] in a line: Tmax in Wistar rat at 10 mg/kg, po by LC-MS/MS analysis. It is filed as ADME, organism-based. The conditions noted are these: in vivo. The gist of the method:
(§1)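 Male Wistar rats with jugular vein catheter, fasted overnight; dosed p.o. by gavage in olive oil or i.v. via catheter in 50% DMSO. Blood drawn from conscious unrestrained rats 5 min before dosing, then 5, 15, 30 min and 1–8 h after. Volume replaced with heparinized saline. Rats fed after 4 h sample. n = 3 per route.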

Data set [2] is described as follows: Elimination half-life in Wistar rat at 1 mg/kg, iv by LC-MS/MS analysis. The class given is ADME, organism-based. The conditions noted are these: in vivo, read-out: beta t1/2. The essentials:
as §1

For data set [3], the system named is Rattus norvegicus. Kind of data set: Antiinflammatory activity in Wistar rat model of BR103-induced paw edema assessed as reduction in hind paw swelling at 10 mg/kg, po administered via gavage pretreated for 4 hrs followed by BR103 challenge and measured after 30 mins by digital caliper method relative to control. It is filed as functional, organism-based. The essentials:
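Male Wistar rats given 10 mg/kg p.o. in olive oil at 0.5, 1, 2 or 4 h before i.pl. BR103 (350 μg in 100 μL 5% DMSO). Control rats received olive oil. Paw thickness and width measured by digital calipers at 0 and 0.5 h after agonist. n = 3–5 per group, one-way ANOVA.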

The subject of data set [4] is Rattus norvegicus. In words: Antiinflammatory activity in Wistar rat model of BR103-induced paw edema assessed as reduction in Cd244 gene expression at 10 mg/kg, po administered via gavage pretreated for 2 hrs followed by BR103 challenge and measured after 30 mins by SYBR green dye based RT-PCR analysis. It is filed as functional, organism-based. The gist of the method: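 Rats given 10 mg/kg p.o. in olive oil 2 h before i.pl. BR103 (350 μg/paw). Paws collected 0.5 h after agonist and homogenized in TRIsure for RNA. qPCR run in duplicate, normalized to Hprt, with fold change relative to sham. n = 3–5 male Wistar rats per group.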

The subject of data set [5] is Rattus norvegicus. Kind of data set: Antiinflammatory activity in Wistar rat model of BR103-induced paw edema assessed as reduction in hind paw swelling at 10 to 30 mg/kg, po administered via gavage pretreated for 2 hrs followed by BR103 challenge and measured after 30 mins by digital caliper method.

The source made the active and inactive calls. The calls are words filed in the database; no cut-off is given here.

With `Cc1cc(C(c2ccc(Cl)cc2)c2ccc(Cl)cc2)sc1C(=O)N[C@@H](CCCNC(=N)N)C(=O)O`, the Tmax in data set [1] was 5 h. For the same compound, in data set [2], the half-life was 3.18 h. For the same compound, the outcome with Rattus norvegicus [3] and in the data set on Rattus norvegicus [4] was Active. The result in the data set on Rattus norvegicus [5] was inactive.

In general, Tmax refers to the time at which the peak concentration occurs.

The record behind these values is ChEMBL document CHEMBL4376878, “Potent Thiophene Antagonists of Human Complement C3a Receptor with Anti-Inflammatory Activity” (J Med Chem, 2020).
